Experimental data reported in ChEMBL document CHEMBL4613269, “2-((4-Arylpiperazin-1-yl)methyl)benzonitrile Derivatives as Orally Available Inhibitors of Hepatitis C Virus with a Novel Mechanism of Action” (J Med Chem, 2020).
Activity calls are given as the source filed them. No cut-off for these calls is given here.

What was measured:
Influenza A virus = assay: Antiviral activity against influenza A virus H3N2/95-359 infected in MDCK cells assessed as reduction in virus-induced cytopathic effect incubated for 48 hrs by Reed-Muench method; format: functional, organism-based; settings: H3N2/95-359, MDCK
[1] = Cytotoxicity in MDCK cells assessed as reduction in cell viability; format: cell-based, Canis lupus familiaris; settings: dog
[2] = Selectivity index, ratio of CC50 for cytotoxicity in MDCK cells to EC50 for Antiviral activity against influenza A virus H3N2/95-359 infected in MDCK cells; format: toxicity, cell-based; settings: dog, read-out: Ratio CC50/EC50
Hepatitis C virus [3] = assay: Antiviral activity against HCV genotype 1b pseudoparticle infected in human Huh7.5 cells assessed as reduction in viral replication at 2 to 4 uM; format: functional, organism-based; settings: Hepacivirus hominis, subtype 1b
Method in brief: (§1)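 Genotype 1b or 2a HCV pseudoparticles made by co-transfecting HEK 293T cells with envelope and luciferase-reporter HIV plasmids; input standardized by luciferase. Huh7.5 cells co-incubated with compound and HCVpp for 4 h at 37°C, washed, then luciferase read at 72 h.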

Hepatitis C virus [4] = assay: Antiviral activity against HCV genotype 2a pseudoparticle infected in human Huh7.5 cells assessed as reduction in viral replication at 2 to 4 uM; format: functional, organism-based; settings: Hepacivirus hominis, subtype 2a; method in brief: as §1
[5] = Cytotoxicity in human Huh7.5 cells assessed as reduction in cell viability incubated for 96 hrs by MTT assay; format: cell-based
Method in brief: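 Huh7.5 cells seeded 24 h before compound addition. Viability read by MTT at 96 h. Eight-step 1:5 serial dilutions in triplicate; CC50 by Reed & Muench; three independent experiments.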

Hepatitis C virus [6] = assay: Antiviral activity against HCV J6/JFH/JC1 infected in human Huh7.5 cells incubated for 72 hrs by In-Cell Western assay; format: functional, organism-based, Hepacivirus hominis; settings: J6/JFH/JC1, Huh7.5, 72 h
Method in brief: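 Huh7.5 cells infected with HCVcc (MOI 0.1) and treated with compound at the same time for 72 h. Cells fixed with PFA, permeabilized, then stained for HCV Core and GAPDH with IR-dye secondaries. Core signal normalized to GAPDH. Eight-step 1:5 dilutions in triplicate; EC50 by Reed & Muench; mean of three experiments.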

[7] = Selectivity index, ratio of CC50 for cytotoxicity in human Huh7.5 cells assessed as reduction in cell viability incubated for 96 hrs by MTT assay to EC50 for antiviral activity against HCV J6/JFH/JC1 infected in human Huh7.5 cells incubated for 72 hrs by In-Cell Western assay; format: toxicity, cell-based; settings: read-out: Ratio CC50/EC50
Method in brief: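 HCVcc (MOI=0.1) infected Huh7.5 cells co-treated with eight-step 1:5 serial dilutions, triplicate wells. After 72 h, fixed, permeabilized, and stained for HCV Core and GAPDH with IR-dye secondaries. Core normalized to GAPDH. CC50 came from MTT at 96 h in uninfected Huh7.5 cells. EC50/CC50 were derived by Reed & Muench, mean ± SD of three independent experiments.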

Hepatitis C virus [8] = assay: Antiviral activity against HCV GS4.3 infected in human Huh7.5 cells assessed as reduction in viral NS3 protein levels at 1 uM incubated for 72 hrs by Western blot assay; format: functional, organism-based; settings: Hepacivirus hominis
Hepatitis C virus [9] = assay: Antiviral activity against HCV GS4.3 infected in human Huh7.5 cells assessed as reduction in viral replication at 0.3125 to 5 uM simultaneously treated with viral infection for 4 hrs and measured after 72 hrs by In-Cell Western assay; format: functional, organism-based; settings: Hepacivirus hominis
Method in brief: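 Huh7.5 cells infected with HCV while incubated with compound, either for 4 h across a concentration series or at 1.0 µM for varied times down to 15 min. Supernatant then replaced with fresh medium. Intracellular Core protein measured by In-Cell Western at 72 h.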

Hepatitis C virus [10] = assay: Antiviral activity against HCV genotype 1b pseudoparticle infected in human Huh7.5 cells assessed as reduction in viral replication at 10 uM; format: functional, organism-based; settings: Hepacivirus hominis, subtype 1b; method in brief: as §1
Hepatitis C virus [11] = assay: Antiviral activity against HCV genotype 2a pseudoparticle infected in human Huh7.5 cells assessed as reduction in viral replication at 10 uM; format: functional, organism-based; settings: Hepacivirus hominis, subtype 2a; method in brief: as §1
Hepatitis C virus [12] = assay: Antiviral activity against wild type HCV by qRT-PCR analysis based by Reed-Muench method; format: functional, organism-based, Hepacivirus hominis
Method in brief: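 Huh7.5 cells seeded 24 h, then infected with wild-type (or mutant) HCV with compound added at the same time. Incubated 72 h. Intracellular HCV RNA measured by qRT-PCR, 2^-ΔCt method, normalized to GAPDH. Eight-step 1:5 serial dilutions in triplicate; EC50 by Reed & Muench; three independent experiments.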

Hepatitis C virus [13] = assay: Antiviral activity against HCV expressing NS3 A156T mutant by qRT-PCR analysis based by Reed-Muench method; format: functional, organism-based, Hepacivirus hominis
Method in brief: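 Huh7.5 cells seeded at 3×10^4/cm², infected 24 h later with wild-type or mutant HCV stock while compound or solvent was added at the same time. Intracellular HCV RNA measured by qRT-PCR at 72 h, normalised to GAPDH, 2^-ΔCT method. EC50 by Reed & Muench from eight-step 1:5 serial dilutions, triplicate wells.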

**Q.** With CCOC(=O)C1=C[C@@H](OC(CC)CC)[C@H](NC(C)=O)[C@@H](N)C1 [OSELTAMIVIR] as the compound, how does the EC50 (Influenza A virus) read?
**A.** 2140 nM

**Q.** And the CC50 [1]?
**A.** > 640 µM

**Q.** What about the selectivity ratio [2] of the same compound?
**A.** > 299

**Q.** For Cc1nc(Nc2ncc(C(=O)Nc3c(C)cccc3Cl)s2)cc(N2CCN(CCO)CC2)n1, which Activity (Hepatitis C virus [3]) is on record?
**A.** Active

**Q.** And the Activity (Hepatitis C virus [4])?
**A.** Active

**Q.** With CCC[C@H](NC(=O)[C@@H]1[C@H]2CCC[C@H]2CN1C(=O)[C@@H](NC(=O)[C@@H](NC(=O)c1cnccn1)C1CCCCC1)C(C)(C)C)C(=O)C(=O)NC1CC1 [TELAPREVIR] as the compound, how does the CC50 at 96 h [5] read?
**A.** 55 µM

**Q.** And the EC50 (Hepatitis C virus [6])?
**A.** 146 nM

**Q.** And the selectivity ratio [7]?
**A.** 377

**Q.** And the Activity (Hepatitis C virus [8])?
**A.** Active

**Q.** What about the Activity (Hepatitis C virus [9]) of the same compound?
**A.** inactive

**Q.** And the Activity (Hepatitis C virus [10])?
**A.** inactive

**Q.** And the Activity (Hepatitis C virus [11])?
**A.** inactive

**Q.** And the EC50 (Hepatitis C virus [12])?
**A.** 7.8 nM

**Q.** And the EC50 (Hepatitis C virus [13])?
**A.** 1210 nM
